Experimental data as given in ChEMBL document CHEMBL3400013, “Synthesis and biological activity evaluation of hydrazone derivatives based on a Tröger's base skeleton” (Bioorg Med Chem, 2015).
Calls of active or inactive are those of the source. The calls are words filed in the database; no cut-off is given here.

Columns and labels:
[1] = system: Nucleic Acid; experiment: Binding affinity to DNA (unknown origin) assessed as DNA intercalation by UV-visible spectrophotometry in presence of Zn2+; assay type: nucleic-acid assay
[2] = system: Nucleic Acid; experiment: Binding affinity to DNA (unknown origin) assessed as DNA intercalation by UV-visible spectrophotometry in presence of Co2+; assay type: nucleic-acid assay
[3] = Metal chelating activity of the compound assessed as formation of Ca2+ complex by UV-vis spectrometry; assay type: physicochemical
[4] = system: Pichia kudriavzevii; experiment: Antifungal activity against Candida crusei up to 200 uM after 24 to 48 hrs by broth microdilution method; assay type: functional, organism-based
[5] = Cytostatic activity against human K562-TAX cells after 72 hrs by MTT assay; assay type: functional, cell-based
How it was run: (§1)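 Cells were seeded at 25,000–30,000 per well and pre-incubated for 24 h at 37°C in 5% CO2. Four-fold compound dilutions were added in duplicate and incubated for 72 h. MTT was added for 1–4 h, and formazan was dissolved in 10% aq SDS (pH 5.5) overnight at 37°C. OD was read at 540 nm. IC50 came from dose-response curves, mean ± SD of eight independent experiments.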

[6] = Metal chelating activity of the compound assessed as formation of Mn2+ complex by UV-vis spectrometry; assay type: physicochemical
[7] = system: Candida albicans; experiment: Antifungal activity against Candida albicans up to 200 uM after 24 to 48 hrs by broth microdilution method; assay type: functional, organism-based
[8] = system: Candida parapsilosis; experiment: Antifungal activity against Candida parapsilosis up to 200 uM after 24 to 48 hrs by broth microdilution method; assay type: functional, organism-based
[9] = Metal chelating activity of the compound assessed as formation of Co2+ complex by UV-vis spectrometry; assay type: physicochemical
[10] = system: Staphylococcus aureus; experiment: Antimicrobial activity against Staphylococcus aureus CCM 3953 up to 200 uM after 24 to 48 hrs by broth microdilution method; assay type: functional, organism-based
[11] = system: BJ; experiment: Selectivity index, ratio of IC50 for human BJ cells to IC50 for human K562-TAX cells; assay type: functional
[12] = system: BJ; experiment: Selectivity index, ratio of IC50 for human BJ cells to IC50 for human CEM-DNR cells; assay type: functional
[13] = system: Nucleic Acid; experiment: Binding affinity to DNA (unknown origin) assessed as DNA intercalation by UV-visible spectrophotometry in presence of Cu2+; assay type: nucleic-acid assay
[14] = system: Staphylococcus aureus; experiment: Antimicrobial activity against methicillin-resistant Staphylococcus aureus MRSA 4591 up to 200 uM after 24 to 48 hrs by broth microdilution method; assay type: functional, organism-based
[15] = system: MRC5; experiment: Selectivity index, ratio of IC50 for human MRC5 cells to IC50 for human K562-TAX cells; assay type: functional
[16] = system: K562; experiment: Selectivity index, ratio of IC50 for human MRC5 cells to IC50 for human K562 cells; assay type: functional
[17] = system: HCT-116; experiment: Selectivity index, ratio of IC50 for human MRC5 cells to IC50 for human HCT116 cells; assay type: functional
[18] = Metal chelating activity of the compound assessed as formation of Fe3+ complex by UV-vis spectrometry; assay type: physicochemical
[19] = Cytostatic activity against human CEM-DNR cells after 72 hrs by MTT assay; assay type: functional, cell-based; how it was run: as §1
[20] = system: K562; experiment: Cytostatic activity against human K562 cells after 72 hrs by MTT assay; assay type: functional, cell-based; conditions: K562, 72 h; how it was run: as §1
[21] = system: BJ; experiment: Selectivity index, ratio of IC50 for human BJ cells to IC50 for human K562 cells; assay type: functional
[22] = system: Nucleic Acid; experiment: Binding affinity to DNA (unknown origin) assessed as DNA intercalation by UV-visible spectrophotometry; assay type: nucleic-acid assay
[23] = system: Nucleic Acid; experiment: Binding affinity to DNA (unknown origin) assessed as DNA intercalation by UV-visible spectrophotometry in presence of Ni2+; assay type: nucleic-acid assay
[24] = system: A549; experiment: Selectivity index, ratio of IC50 for human MRC5 cells to IC50 for human A549 cells; assay type: functional
[25] = system: BJ; experiment: Selectivity index, ratio of IC50 for human BJ cells to IC50 for human p53-/- HCT116 cells; assay type: functional
[26] = system: A549; experiment: Cytostatic activity against human A549 cells after 72 hrs by MTT assay; assay type: functional, cell-based; conditions: A549, 72 h; how it was run: as §1
[27] = Metal chelating activity of the compound assessed as formation of Mg2+ complex by UV-vis spectrometry; assay type: physicochemical
[28] = system: CCRF-CEM; experiment: Cytostatic activity against human CCRF-CEM cells after 72 hrs by MTT assay; assay type: functional, cell-based; how it was run: as §1
[29] = Cytostatic activity against human HCT116 cells after 72 hrs by MTT assay; assay type: functional, cell-based; conditions: HCT-116, 72 h; how it was run: as §1
[30] = system: MRC5; experiment: Cytostatic activity against human MRC5 cells after 72 hrs by MTT assay; assay type: ADME, cell-based; conditions: MRC5, 72 h; how it was run: as §1
[31] = system: Pseudomonas aeruginosa; experiment: Antimicrobial activity against multidrug-resistant Pseudomonas aeruginosa A/16575 up to 200 uM after 24 to 48 hrs by broth microdilution method; assay type: functional, organism-based
[32] = Metal chelating activity of the compound assessed as formation of Zn2+ complex by UV-vis spectrometry; assay type: physicochemical
[33] = system: BJ; experiment: Selectivity index, ratio of IC50 for human BJ cells to IC50 for human HCT116 cells; assay type: functional
[34] = Metal chelating activity of the compound assessed as formation of Fe2+ complex by UV-vis spectrometry; assay type: physicochemical
[35] = system: Staphylococcus haemolyticus; experiment: Antimicrobial activity against methicillin-resistant Staphylococcus haemolyticus A1/16568 up to 200 uM after 24 to 48 hrs by broth microdilution method; assay type: functional, organism-based
[36] = system: BJ; experiment: Selectivity index, ratio of IC50 for human BJ cells to IC50 for human CCRF-CEM cells; assay type: functional; conditions: pooled result: one value given for 2 cell lines, strains, targets or settings
[37] = system: A549; experiment: Selectivity index, ratio of IC50 for human BJ cells to IC50 for human A549 cells; assay type: functional
[38] = system: Pseudomonas aeruginosa; experiment: Antimicrobial activity against Pseudomonas aeruginosa CCM 395 up to 200 uM after 24 to 48 hrs by broth microdilution method; assay type: functional, organism-based
[39] = system: Escherichia coli; experiment: Antimicrobial activity against Escherichia coli CCM 3954 up to 200 uM after 24 to 48 hrs by broth microdilution method; assay type: functional, organism-based
[40] = system: Candida tropicalis; experiment: Antifungal activity against Candida tropicalis up to 200 uM after 24 to 48 hrs by broth microdilution method; assay type: functional, organism-based
[41] = Metal chelating activity of the compound assessed as formation of Ni2+ complex by UV-vis spectrometry; assay type: physicochemical
[42] = system: HCT-116; experiment: Selectivity index, ratio of IC50 for human MRC5 cells to IC50 for human p53-/- HCT116 cells; assay type: functional
[43] = Metal chelating activity of the compound assessed as formation of Cu2+ complex by UV-vis spectrometry; assay type: physicochemical
[44] = system: CEM-DNR; experiment: Selectivity index, ratio of IC50 for human MRC5 cells to IC50 for human CEM-DNR cells; assay type: functional
[45] = Metal chelating activity of the compound assessed as formation of Cr3+ complex by UV-vis spectrometry; assay type: physicochemical
[46] = system: Enterococcus faecalis; experiment: Antimicrobial activity against Enterococcus faecalis CCM 4224 up to 200 uM after 24 to 48 hrs by broth microdilution method; assay type: functional, organism-based
[47] = system: Escherichia coli; experiment: Antimicrobial activity against multidrug-resistant Escherichia coli C/16702 up to 200 uM after 24 to 48 hrs by broth microdilution method; assay type: functional, organism-based
[48] = system: Nucleic Acid; experiment: Binding affinity to DNA (unknown origin) assessed as DNA intercalation by UV-visible spectrophotometry in presence of Fe3+; assay type: nucleic-acid assay
[49] = Cytostatic activity against human p53-/- HCT116 cells after 72 hrs by MTT assay; assay type: functional, cell-based; conditions: HCT-116, 72 h; how it was run: as §1
[50] = system: BJ; experiment: Cytostatic activity against human BJ cells after 72 hrs by MTT assay; assay type: ADME, cell-based; how it was run: as §1

With COc1cccnc1/C=N/NC(=O)c1ccc2c3c(ccc2c1)N1Cc2c(ccc4cc(C(=O)N/N=C/c5ncccc5OC)ccc24)N(C3)C1 the Activity [1] was “Active”, the Activity [2] was “Active” and the Activity [3] was “Not Active”. For the same compound, the Activity [4] was “inactive”, the IC50 [5] was 2.93 µM and the Activity [6] was “Not Active”. The Activity [7] was “inactive”, the Activity [8] was “inactive” and the Activity [9] was “Active”. For the same compound, the Activity [10] was “inactive”, the “Ratio IC50” value [11] was 34.1 and the “Ratio IC50” value [12] was 14.9. The Activity [13] was “Active”, the Activity [14] was “inactive” and the “Ratio IC50” value [15] was 34.1. For the same compound, the “Ratio IC50” value [16] was 1.8, the “Ratio IC50” value [17] was 1.2 and the Activity [18] was “Active”. For the same compound, the IC50 [19] was 6.71 µM, the IC50 [20] was 55.6 µM and the “Ratio IC50” value [21] was 1.8. The Activity [22] was “inactive”, the Activity [23] was “Active” and the “Ratio IC50” value [24] was 1. For the same compound, the “Ratio IC50” value [25] was 1, the IC50 [26] was over 100 µM and the Activity [27] was “Not Active”. It also gave an IC50 [28] of 36.6 µM, an IC50 [29] of 85.7 µM and an IC50 [30] of over 100 µM. For the same compound, the Activity [31] was “inactive”, the Activity [32] was “Active” and the “Ratio IC50” value [33] was 1.2. The Activity [34] was “Not Active”, the Activity [35] was “inactive” and the “Ratio IC50” value [36] was 2.7. For the same compound, the “Ratio IC50” value [37] was 1, the Activity [38] was “inactive” and the Activity [39] was “inactive”. The Activity [40] was “inactive”, the Activity [41] was “Active” and the “Ratio IC50” value [42] was 1. For the same compound, the Activity [43] was “Active”, the “Ratio IC50” value [44] was 14.9 and the Activity [45] was “Not Active”. The Activity [46] was “inactive”, the Activity [47] was “inactive” and the Activity [48] was “Active”. The IC50 [49] was over 100 µM and the IC50 [50] was over 100 µM.
